What was measured:
MCF7 = experiment: Growth inhibition of human MCF7 cells after 3 days by MTT assay; assay type: functional; conditions: MCF7, 72 h
In short: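 MCF-7 mammary adenocarcinoma cells were grown in DMEM (1.0 g/L D-glucose) with 10% heat-inactivated FBS, 2 mM L-alanyl-L-glutamine and penicillin-streptomycin at 37 °C under 5% CO2. Compounds were added 24 h after plating (0.01–100 µM final), with untreated controls. After 3 days, MTT was read at 570 nm; each value is the mean of 8 wells. GI50 was calculated per NCI, 100×(T−T0)/(C−T0)=50.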

LNCaP = experiment: Growth inhibition of human LNCAP cells after 3 days by MTT assay; assay type: functional; conditions: 72 h
In short: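 LNCap prostate adenocarcinoma cells were grown in RPMI 1640 with 10% heat-inactivated FBS, 2 mM L-alanyl-L-glutamine and penicillin-streptomycin at 37 °C under 5% CO2. Cells were plated, then treated 24 h later at 0.01–100 µM final against untreated controls. MTT was read at 570 nm after 3 days, averaging 8 wells. GI50 was derived by the NCI formula 100×(T−T0)/(C−T0)=50.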

SMILES	GI50 (MCF7) [µM]	GI50 (LNCaP) [µM]	LC50 (LNCaP) [µM]	LC50 (MCF7) [µM]
Cn1cccc1/C=C/c1n(C)cc[n+]1C	100			
Cn1cc[n+](C)c1/C=C/c1ccc(-c2ccccc2)s1	1.45	8.32		
Cn1cc[n+](C)c1/C=C/c1cc(-c2ccccc2)cs1	1	20		
Cn1c(/C=C/c2cccc[n+]2C)cc2ccccc21	15.1			
C[n+]1ccccc1/C=C/c1ccc(-c2ccccc2)s1	8.32	33.9		
C[n+]1ccccc1/C=C/c1cc(-c2ccccc2)cs1	0.525	7.59	69.2	77.6
Cn1cc[n+](C)c1/C=C/c1ccc(Br)s1	14.5			
Cn1cc[n+](C)c1/C=C/c1ccc(-c2cccs2)s1	4.68	6.03		
